Experimental findings from ChEMBL document CHEMBL4359903, “1,2,4-Oxadiazole derivatives targeting EGFR and c-Met degradation in TKI resistant NSCLC” (Eur J Med Chem, 2019) are described below.

Molecules are shown by their SMILES. Activity calls are given as the source filed them. The rule behind the calls is not given here.

The target of data set [1] is Epidermal growth factor receptor (Homo sapiens) (UniProt P00533). Briefly: Induction of EGFR degradation in wild type human A549 cells assessed as reduction in EGFR expression 0.2 to 0.6 uM incubated for 48 hrs by Western blot analysis. It is filed as cell-based. The method in brief: (§1)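 After 48 h treatment, cells were scraped and lysed in 1% SDS, 50 mM Tris-HCl pH 8.0, 10 mM EDTA with protease and phosphatase inhibitors. Lysates sonicated, protein measured by BCA, equal amounts run on SDS-PAGE and blotted to nitrocellulose. Primary antibodies (EGFR, c-Met, S473-Akt, Akt, GAPDH) used at 1:1000 overnight at 4 °C, HRP secondaries at 1:5000, ECL detection.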

Another data set has as its system PC-9. Briefly: Antiproliferative activity against human PC9 cells harbouring EGFR delE746-A750 mutant assessed as reduction in cell viability incubated for 48 hrs by MTT assay. The data set is classed as functional, cell-based. To be noted: PC-9, 48 h. The method in brief: (§2)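 Cells seeded at 5000 per well in 10% FBS and left overnight, then exposed to agent or DMSO in 5% FBS for 48 h. MTT added for 1 h, dye dissolved in DMSO, absorbance read at 570 nm. Viability given as percent of vehicle control. At least three independent experiments, means ± SD.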
(Formazan colour is commonly taken as a measure of viable cells.)

In data set [2] the test system is CL97. Description: Antiproliferative activity against human CL97 cells harbouring EGFR G719A/T790M mutant assessed as reduction in cell viability incubated for 72 hrs by MTT assay. The data set is classed as functional, cell-based. To be noted: CL97, 72 h.
The test system of data set [3] is NCI-H1975. Description: Cell cycle arrest in human NCI-H1975 cells harbouring EGFR L858R/T790M double mutant assessed as increase in cells accumulation at G2/M phase at 0.2 to 0.6 uM incubated for 48 hrs by propidium iodide based flow cytometry. The data set is classed as functional. Put shortly:
(§3)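 Cells plated at 3 × 10^5 per 6-cm dish and left overnight, then treated for 24 h and 48 h. Pellets fixed in 70% ethanol and stained with 40 µg/ml propidium iodide plus 20 µg/ml RNase A, 30 min on ice in the dark. DNA content read on a FACSCalibur flow cytometer.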
In general terms: Flow cytometry measures light scatter and fluorescence of single cells or particles in a stream.

Data set [4] addresses Epidermal growth factor receptor (Homo sapiens) (UniProt P00533). Description: Effect on EGFR degradation in wild type human A549 cells assessed as reduction in EGFR mRNA expression at 0.2 to 0.6 uM incubated for 48 hrs by RT-PCR analysis. The data set is classed as cell-based. The method in brief:
(§4)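 Total RNA extracted with TRIzol from H1975 and A549 cells treated at 0.2–0.6 µM. EGFR and c-Met mRNA assessed by RT-PCR.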

The next data set concerns A549. Briefly: Antiproliferative activity against wild type human A549 cells assessed as reduction in cell viability incubated for 48 hrs by MTT assay. It is filed as functional, cell-based. To be noted: A549, 48 h. Put shortly:
as §2

In data set [5] the target is Hepatocyte growth factor receptor (Homo sapiens) (UniProt P08581). Description: Effect on c-MET degradation in wild type human A549 cells assessed as reduction in c-Met mRNA expression at 0.2 to 0.6 uM incubated for 48 hrs by RT-PCR analysis. The data set is classed as cell-based. Put shortly: as §4
For data set [6] the target is unchanged. Description: Induction of c-MET degradation in human CL97 cells harbouring EGFR G719A/T790M assessed as reduction in c-Met expression at 0.2 to 0.6 uM incubated for 48 hrs by Western blot analysis. It is filed as cell-based. Put shortly: as §1
For orientation: A western blot detects proteins with antibodies after separation by electrophoresis.

For data set [7], the system named is NCI-H1975. Briefly: Antitumor activity against human NCI-H1975 cells harbouring EGFR L858R/T790M double mutant xenografted in athymic Nude-Foxn1nu BALB/c mouse assessed as tumor growth inhibition at 50 mg/kg, po administered once daily via gavage for 20 days measured twice a week by caliper method relative to control. It is filed as functional. To be noted: 480 h, read-out: TGI.

Data set [8] concerns Epidermal growth factor receptor (Homo sapiens), P00533 [G719A,T790M]. Description: Induction of EGFR G719A/T790M mutant degradation in human CL97 cells assessed as reduction in EGFR expression at 0.2 to 0.6 uM incubated for 48 hrs by Western blot analysis. The data set is classed as cell-based. The method in brief:
as §1

The target in data set [9] is Epidermal growth factor receptor (Homo sapiens) (UniProt P00533). Description: Induction of EGFR degradation in human MDA-MB-231 cells assessed as reduction in EGFR expression incubated for 48 hrs by immunoblot analysis. It is filed as cell-based. The method in brief: as §1
Data set [10] has as its target Hepatocyte growth factor receptor (Homo sapiens) (UniProt P08581). Description: Induction of c-MET degradation in human CL68 cells harbouring EGFR delE746-A750/T790M assessed as reduction in c-Met expression at 0.2 to 0.6 uM incubated for 48 hrs by Western blot analysis. It is filed as cell-based. The method in brief: as §1
The target is the same in data set [11]. Description: Induction of c-MET degradation in human PC9 cells harbouring EGFR delE746-A750 assessed as reduction in c-Met expression at 0.2 to 0.6 uM incubated for 48 hrs by Western blot analysis. It is filed as cell-based. Put shortly:
as §1

Data set [12] can be described thus: Toxicity in athymic Nude-Foxn1nu BALB/c mouse xenografted with human NCI-H1975 cells harbouring EGFR L858R/T790M double mutant assessed as body weight loss at 50 to 150 mg/kg, po administered once daily via gavage for 20 days measured twice a week. The data set is classed as organism-based. To be noted: in vivo, 480 h. The method in brief: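 Female Balb/c nude mice, 5 weeks old, injected subcutaneously in the right flank with 10^6 H1975 cells in 0.1 ml. Randomized at about 50 mm3, n = 8 per group. Gavaged once daily for 20 days with vehicle (10% DMSO/0.1% Tween 80/0.5% methylcellulose in sterile water) or 50 or 150 mg/kg. Calipers, V = width² × length × 0.52; volume and body weight twice weekly; Student's t-test.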

Data set [13] addresses Hepatocyte growth factor receptor (Homo sapiens) (UniProt P08581). Briefly: Induction of c-MET degradation in human MDA-MB-231 cells assessed as reduction in c-Met expression incubated for 48 hrs by immunoblot analysis. It is filed as cell-based. Put shortly: as §1
For data set [14], the system named is Epidermal growth factor receptor (Homo sapiens), P00533 [UNDEFINED MUTATION]. Briefly: Induction of EGFR E746-A750 deletion mutant degradation in human PC9 cells assessed as reduction in Akt phosphorylation at 0.4 to 0.8 uM incubated for 48 hrs by Western blot analysis. To be noted: 0.2 to 0.6 uM, in the assay text read “0.2 to 0.6 uM” for “0.4 to 0.8 uM”. It is filed as cell-based. The method in brief:
as §1

Data set [15] deals with Hepatocyte growth factor receptor (Homo sapiens) (UniProt P08581). Briefly: Induction of c-MET degradation in wild type human A549 cells assessed as reduction in c-Met expression at 0.2 to 0.6 uM incubated for 48 hrs by immunoblot analysis. The data set is classed as cell-based. Put shortly: as §1
The subject of data set [16] is CL97. Description: Antiproliferative activity against human CL97 cells harbouring EGFR G719A/T790M mutant assessed as reduction in cell viability incubated for 48 hrs by MTT assay. The data set is classed as functional, cell-based. To be noted: CL97, 48 h. The method in brief:
as §2

Data set [17] relates to Epidermal growth factor receptor (Homo sapiens), P00533 [UNDEFINED MUTATION]. Description: Induction of EGFR E746-A750 deletion/T790M mutant degradation in human CL68 cells assessed as Akt phosphorylation at 0.4 to 0.8 uM incubated for 48 hrs by Western blot analysis. The data set is classed as cell-based. The method in brief:
as §1

Data set [18] concerns CL97. Briefly: Cell cycle arrest in human CL97 cells harbouring EGFR G719A/T790M mutant assessed as increase in cells accumulation at G2/M phase at 0.4 to 0.8 uM incubated for 48 hrs by propidium iodide based flow cytometry. The data set is classed as functional. The method in brief: as §3
The test system of the next data set is MDA-MB-231. Briefly: Antiproliferative activity against human MDA-MB-231 cells assessed as reduction in cell viability incubated for 72 hrs by MTT assay. The data set is classed as functional, cell-based. To be noted: MDA-MB-231, 72 h. Put shortly:
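MTT viability assay after 72 h of drug exposure. Cells seeded at 5000 per well in 10% FBS and left overnight, then treated in 5% FBS. MTT added for 1 h, dye dissolved in DMSO, absorbance read at 570 nm. Viability given relative to vehicle-treated cells.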

Hepatocyte growth factor receptor (Homo sapiens), sequence (P08581 whole entry): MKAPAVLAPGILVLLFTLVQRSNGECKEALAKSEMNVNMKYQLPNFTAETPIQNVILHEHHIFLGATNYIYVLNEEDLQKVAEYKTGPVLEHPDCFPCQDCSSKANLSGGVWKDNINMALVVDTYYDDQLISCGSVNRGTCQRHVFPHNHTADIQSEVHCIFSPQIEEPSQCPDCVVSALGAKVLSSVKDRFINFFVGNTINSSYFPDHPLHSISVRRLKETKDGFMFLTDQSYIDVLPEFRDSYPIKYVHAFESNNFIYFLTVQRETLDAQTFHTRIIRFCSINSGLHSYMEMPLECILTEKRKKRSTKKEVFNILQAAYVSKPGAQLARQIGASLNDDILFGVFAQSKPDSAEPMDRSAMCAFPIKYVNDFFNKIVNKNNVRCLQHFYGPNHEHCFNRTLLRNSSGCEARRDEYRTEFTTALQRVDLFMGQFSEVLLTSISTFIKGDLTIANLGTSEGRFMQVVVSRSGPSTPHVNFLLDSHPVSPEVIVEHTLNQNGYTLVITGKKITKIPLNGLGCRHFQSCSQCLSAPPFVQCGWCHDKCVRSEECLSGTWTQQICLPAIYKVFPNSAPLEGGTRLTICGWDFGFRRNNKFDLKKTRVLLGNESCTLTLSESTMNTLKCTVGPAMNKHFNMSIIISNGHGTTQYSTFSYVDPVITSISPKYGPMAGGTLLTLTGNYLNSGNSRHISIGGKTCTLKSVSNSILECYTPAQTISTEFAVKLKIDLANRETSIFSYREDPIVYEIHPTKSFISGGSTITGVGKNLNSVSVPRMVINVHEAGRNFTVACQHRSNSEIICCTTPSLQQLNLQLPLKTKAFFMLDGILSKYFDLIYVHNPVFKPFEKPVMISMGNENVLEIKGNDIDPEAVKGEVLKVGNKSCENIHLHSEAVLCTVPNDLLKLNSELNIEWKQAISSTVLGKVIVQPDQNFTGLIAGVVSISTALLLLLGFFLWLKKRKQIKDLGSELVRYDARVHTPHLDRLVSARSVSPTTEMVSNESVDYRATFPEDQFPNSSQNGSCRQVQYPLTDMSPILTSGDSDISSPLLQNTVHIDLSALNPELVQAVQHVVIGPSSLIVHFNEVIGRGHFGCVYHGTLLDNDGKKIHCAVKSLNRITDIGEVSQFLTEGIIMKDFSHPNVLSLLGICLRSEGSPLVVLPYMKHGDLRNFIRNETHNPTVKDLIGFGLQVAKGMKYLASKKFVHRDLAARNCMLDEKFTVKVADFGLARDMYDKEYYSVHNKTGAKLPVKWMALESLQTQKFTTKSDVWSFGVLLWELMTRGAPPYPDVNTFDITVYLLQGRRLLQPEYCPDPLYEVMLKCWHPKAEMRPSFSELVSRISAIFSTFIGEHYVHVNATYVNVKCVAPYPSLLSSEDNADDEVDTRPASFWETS

For the molecule `O=C(Nc1cccc(-c2nc(-c3ccc(NC(=O)c4cccnc4)cc3Cl)no2)c1)Nc1ccc(NC(=O)C2CC2)c(C(F)(F)F)c1`, the result (in data set [1]; with NCI-H1975 [3]; in data set [6]; in data set [8]; in data set [9]; in data set [10]) was Active. Moreover, the outcome (in [11]; in data set [13]; in data set [14]; in data set [15]; in the data set on CL97 [18]) was Active. The IC50 (in general, the midpoint of a concentration-inhibition curve) came to 0.6 µM in the data set with PC-9; 0.5 µM in the data set with CL97 [2]; 0.3 µM in the data set on A549; 0.6 µM in the data set on CL97 [16]; 0.2 µM with MDA-MB-231. Also, the result in [4], in data set [5] and in [17] was inactive. Further, the inhibition in vivo at 50 mg/kg in the data set on NCI-H1975 [7] fell in the range of 29 to 37%. Also, in data set [12], the Activity entry is “Non-Toxic”.
